Calls of active or inactive are those of the source. No cut-off for these calls is given here.
Columns and labels:
[1] = Aqueous solubility of compound after 24 hrs by HPLC method; assay type: physicochemical
Staphylococcus aureus [2] = experiment: In vivo anti-virulence activity against methicillin-resistant Staphylococcus aureus Mu50 infected in BALB/c mouse model assessed as reduction in bacterial load in heart at 0.4 mg bid for 3.5 days administered intraperitoneally 6 hrs post infection by serial dilution method; assay type: functional; set-up: scale not given: the % may be the effect or the level left
How it was run: (§1)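 Mice (n=10 per group) infected retro-orbitally with S. aureus Mu50 (1.1 × 10^9 or 1.3 × 10^9 CFU) or NRS271 (2.3 × 10^8 CFU). Compound given i.p. b.i.d., either 6 h after infection for 3.5 d or 24 h before infection for 4.5 d. Mice killed after 4.5 d; log10 CFU per organ counted in kidneys and hearts. Two-tailed Mann−Whitney test.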

Staphylococcus aureus [3] = experiment: In vivo anti-virulence activity against methicillin-resistant Staphylococcus aureus NRS271 infected in BALB/c mouse model assessed as reduction in bacterial load in kidneys at 0.4 mg bid for 4.5 days administered intraperitoneally 24 hrs prior to infection by serial dilution method; assay type: functional; set-up: scale not given: the % may be the effect or the level left; how it was run: as §1
Staphylococcus aureus [4] = experiment: In vivo anti-virulence activity against Staphylococcus aureus Newman infected in BALB/c mouse model assessed as reduction in bacterial load in heart at 0.1 mg bid for 3.5 days administered intraperitoneally 6 hrs post infection by serial dilution method; assay type: functional, organism-based
How it was run: (§2)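 Mice (n=10 per group) got 2.3 × 10^7 CFU S. aureus Newman by retro-orbital injection. Compound was given intraperitoneally b.i.d., either 24 h before infection (4.5 d) or 6 h after infection (3.5 d). Mice were sacrificed after 4.5 d and CFU counted in kidneys and hearts. Groups were compared by two-tailed Mann-Whitney test.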

Staphylococcus aureus [5] = experiment: Antibacterial activity against methicillin-resistant Staphylococcus aureus USA300 LAC assessed as change in bacterial growth at 0.2 mM […]; assay type: functional
Staphylococcus aureus [6] = experiment: Chemo-sensitization activity in non-pigmented Staphylococcus aureus Newman assessed as increase in H2O2-induced bacterial death by measuring survival rate at 1 uM pre-incubated for 24 hrs followed by H2O2 addition measured after 30 mins by serial dilution method (reference value: 33.3%); assay type: functional
How it was run: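 S. aureus Newman was pre-incubated with 1 µM compound, with N-acetylcysteine as antioxidant control, or mock-treated. Cells were then exposed to 1.5% H2O2. Percent bacterial survival was compared with the mock-treated culture.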

Staphylococcus aureus [7] = experiment: In vivo anti-virulence activity against Staphylococcus aureus Newman infected in BALB/c mouse model assessed as reduction in bacterial load in kidneys at 0.1 mg bid for 3.5 days administered intraperitoneally 6 hrs post infection by serial dilution method; assay type: functional, organism-based; how it was run: as §2
Staphylococcus aureus [8] = experiment: In vivo anti-virulence activity against methicillin-resistant Staphylococcus aureus NF65Y infected in BALB/c mouse model assessed as reduction in bacterial load in kidney at 0.1 mg bid for 3.5 days administered intraperitoneally 6 hrs post infection by serial dilution method relative to linezolid; assay type: functional, organism-based
How it was run: (§3)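 Mice infected retro-orbitally with S. aureus NF65Y (3.5 × 10^8 CFU) or XN108 (2.1 × 10^8 CFU). Test compound given i.p. b.i.d. starting 6 h post-infection. […] Log10 CFU per kidney and heart counted. Two-tailed Mann−Whitney test.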

Rattus norvegicus [9] = experiment: Toxicity in Sprague-Dawley rat at 60 to 1000 mg/kg, po administered as single dose assessed as mortality measured during 2 weeks post administration; assay type: organism-based; conditions: in vivo, 336 h
How it was run: (§4)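 Rats, 30 in total, randomised into three groups. Each received a single oral dose of 60, 250 or 1000 mg/kg on day 1. Poisoning symptoms, mortality, behaviour, water and food consumption and body weight monitored immediately and over 2 weeks.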

Staphylococcus aureus [10] = experiment: In vivo anti-virulence activity against methicillin-resistant Staphylococcus aureus LRSA202 infected in BALB/c mouse model assessed as reduction in bacterial load in heart at 0.1 mg bid for 3.5 days administered intraperitoneally 6 hrs post infection by serial dilution method relative to control; assay type: functional, organism-based
How it was run: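 Mice were infected by retro-orbital injection with LRSA56 (5.0 × 10^7 CFU) or LRSA202 (7.0 × 10^7 CFU). Compound was given intraperitoneally 6 h after infection. […] Log10 CFU was counted in kidneys and hearts, with groups compared by two-tailed Mann-Whitney test.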

Rattus norvegicus [11] = experiment: Toxicity in Sprague-Dawley rat at 60 to 1000 mg/kg, po administered as single dose assessed as poisoning symptoms measured during 2 weeks post administration; assay type: organism-based; conditions: in vivo, 336 h; how it was run: as §4
Rattus norvegicus [12] = experiment: Toxicity in Sprague-Dawley rat at 60 to 1000 mg/kg, po administered as single dose assessed as changes in body weight measured during 2 weeks post administration; assay type: organism-based; conditions: in vivo, 336 h; how it was run: as §4
Staphylococcus aureus [13] = experiment: In vivo anti-virulence activity against methicillin-resistant Staphylococcus aureus XN108 infected in BALB/c mouse model assessed as reduction in bacterial load in heart at 0.1 mg bid for 3.5 days administered intraperitoneally 6 hrs post infection by serial dilution method relative to vancomycin; assay type: functional, organism-based; how it was run: as §3
[14] = Tmax in mouse at 2 mg/kg, iv administered as single dose by LC-MS/MS analysis; assay type: ADME, organism-based; conditions: in vivo
Staphylococcus aureus [15] = experiment: In vivo anti-virulence activity against Staphylococcus aureus NRS271 infected in BALB/c mouse model assessed as reduction in bacterial load in kidney at 0.2 mg bid for 3.5 days administered orally 6 hrs post infection by serial dilution method relative to control; assay type: functional, organism-based
How it was run: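 Mice were infected by retro-orbital injection with Mu50 (4.6 × 10^9 CFU) or NRS271 (3.5 × 10^8 CFU). Oral compound was given b.i.d. for 3.5 d, starting 6 h after infection. Log10 CFU was counted per kidney and per heart.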

[16] = biological target: T1, 4,4'-diapophytoene desaturase (4,4'-diaponeurosporene-forming) (Staphylococcus aureus (strain Mu50 / ATCC 700699)) (UniProt Q99R76); conditions: Staphylococcus aureus subsp. aureus Mu50; 1 uM
T1 sequence (whole entry): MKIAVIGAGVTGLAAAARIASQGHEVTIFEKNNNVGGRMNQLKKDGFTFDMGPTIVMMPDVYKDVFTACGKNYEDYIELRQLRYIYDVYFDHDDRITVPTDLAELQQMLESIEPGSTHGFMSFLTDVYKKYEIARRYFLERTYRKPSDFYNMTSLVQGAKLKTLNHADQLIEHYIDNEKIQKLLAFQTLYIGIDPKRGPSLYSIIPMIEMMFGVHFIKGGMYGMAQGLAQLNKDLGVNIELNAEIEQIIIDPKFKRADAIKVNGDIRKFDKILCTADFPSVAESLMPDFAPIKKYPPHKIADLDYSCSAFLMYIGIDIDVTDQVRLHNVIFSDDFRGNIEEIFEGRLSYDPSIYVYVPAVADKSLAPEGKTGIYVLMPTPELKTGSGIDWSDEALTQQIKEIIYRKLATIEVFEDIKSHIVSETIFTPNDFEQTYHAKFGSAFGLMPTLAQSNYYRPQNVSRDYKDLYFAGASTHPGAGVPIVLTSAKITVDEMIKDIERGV

[17] = AUC (0 to 24 hrs) in Sprague-Dawley rat at 10 mg/kg, po administered as single dose by LC-MS/MS analysis; assay type: ADME, organism-based; set-up: time < 24 hr, dose 10 mg/kg, route oral; conditions: in vivo
Cytochrome P450 3A4 = Cytochrome P450 3A4 (Homo sapiens, UniProt P08684); experiment: Inhibition of CYP3A4 in human liver microsomes using testosterone as substrate upto 10 uM after 5 mins in presence of NADPH by LC-MS/MS analysis; assay type: ADME
Cytochrome P450 3A4, sequence (P08684 whole entry): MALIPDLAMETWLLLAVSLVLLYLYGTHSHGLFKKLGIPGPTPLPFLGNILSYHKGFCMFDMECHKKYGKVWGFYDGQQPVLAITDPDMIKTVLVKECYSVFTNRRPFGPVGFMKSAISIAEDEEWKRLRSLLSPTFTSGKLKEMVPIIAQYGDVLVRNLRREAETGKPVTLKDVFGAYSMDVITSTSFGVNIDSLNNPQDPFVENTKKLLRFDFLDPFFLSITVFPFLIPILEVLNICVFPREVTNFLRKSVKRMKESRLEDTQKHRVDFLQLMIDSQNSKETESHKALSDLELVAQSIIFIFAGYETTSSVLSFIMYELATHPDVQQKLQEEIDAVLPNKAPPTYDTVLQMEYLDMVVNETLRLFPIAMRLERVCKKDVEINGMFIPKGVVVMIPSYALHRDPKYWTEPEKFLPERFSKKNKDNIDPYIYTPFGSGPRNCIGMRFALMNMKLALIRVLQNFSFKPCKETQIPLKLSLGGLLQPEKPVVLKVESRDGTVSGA

[18] = Cmax in mouse at 10 mg/kg, po administered as single dose by LC-MS/MS analysis; assay type: ADME, organism-based; set-up: dose 10 mg/kg, route oral; conditions: in vivo

Row | SMILES | solubility at 24 h [1] [µg/mL] | Activity (Staphylococcus aureus [2]) [%] | Activity (Staphylococcus aureus [3]) [%] | Activity (Staphylococcus aureus [4]) | Activity (Staphylococcus aureus [5]) | Activity (Staphylococcus aureus [6]) | Activity (Staphylococcus aureus [7]) | Activity (Staphylococcus aureus [8]) | Activity (Rattus norvegicus [9]) | Activity (Staphylococcus aureus [10]) | Activity (Rattus norvegicus [11]) | Activity (Rattus norvegicus [12]) | Activity (Staphylococcus aureus [13]) | Tmax [14] [min] | Activity (Staphylococcus aureus [15]) | survival at 1 µM (Staphylococcus aureus [6]) [%] | Survival [16] [%] | AUC(0-t) at 24 h [17] [ng·h/mL] | IC50 (Cytochrome P450 3A4) [µM] | Cmax [18] [ng/mL]
1 | CN(C/C=C/c1ccc(-c2ccccc2)cc1)Cc1cccc2cc[nH]c12.Cl | 200 | >95 | >95 | inactive | inactive | Active | inactive |  |  |  |  |  |  |  |  |  |  |  |  | 
2 | CN(C/C=C/c1ccc(-c2ccccc2)cc1)Cc1coc2ccccc12.Cl | 200 | >95 | >95 | Active | inactive |  | Active | Active | Non-Toxic | Active | Non-Toxic | Non-Toxic | Active | 4.8 | Active | 3 | 0.4 | 899 | > 10 | 801
